The subject of series [1] is E. coli K1-infected ICR mice. Description: E. coli K1 sepsis mouse model. It counts as in vivo.
In a further series the test system is ICR mice. Description: In vivo toxicity. As to conditions: for kidney histology, in words: 20 mg/kg, two doses for 3 d, hematoxylin and eosin. In a few lines:
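Female ICR mice, n = 5 per group, received test compound i.p. at a low (5 mg/kg/day for 5 d) or high (20 mg/kg twice per day for 3 d) regimen. Serum creatinine, AST and ALT were measured and compared with controls by one-way ANOVA with Dunnett's test; mean ± SEM.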

For series [2], the system named is FITC-LPS binding to RAW 264.7 cells. Kind of series: Flow cytometry of FITC-LPS binding to RAW 264.7 cells. It counts as cell-based. As to conditions: posttreatment with 40 μM peptide, FITC-LPS 40 μg/mL, 30 min, 4 °C; MFI. In a few lines:
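RAW 264.7 cells (10⁶) were exposed under serum-free conditions at 4 °C for 30 min to test compound (40 μM) or FITC-labelled E. coli O55:B5 LPS (40 μg/mL), given before or after the other. Cells were PBS-washed and surface fluorescence was read by flow cytometry as MFI (%). Three independent experiments, mean ± SEM, one-way ANOVA with Dunnett's test.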

The subject of a further series is RAW 264.7 cells. Kind of series: Cytotoxicity, WST-8 assay. It counts as cell-based. Conditions: 24 h. Background: Tetrazolium assays rely on reduction of a dye to a coloured formazan, in cell work by metabolically active cells.
Series [3] concerns the target TLR4 (Homo sapiens, UniProt O00206). Kind of series: SPR binding to TLR4. Background: SPR reads the build-up and loss of mass on a sensor chip optically.
The target in series [4] is T1, MD-2 (Homo sapiens, UniProt Q9Y6Y9).
T1 sequence (Q9Y6Y9 19-160): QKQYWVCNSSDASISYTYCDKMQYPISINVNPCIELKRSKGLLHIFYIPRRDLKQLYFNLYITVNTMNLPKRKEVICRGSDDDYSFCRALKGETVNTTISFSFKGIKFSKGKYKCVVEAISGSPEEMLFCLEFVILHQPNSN
Description: SPR binding to MD-2.

The target in the next series is TLR4/MD-2 (Homo sapiens, UniProt O00206+Q9Y6Y9). Kind of series: SPR binding to TLR4/MD-2 complex.
The target in series [5] is MD-2. As to conditions: read-out: binding affinity of LPS to MD-2; cited from earlier work.
Series [6] concerns the target TLR4. Conditions: read-out: binding affinity of LPS to TLR4; cited from earlier work.
Series [7] concerns the target TLR4/MD-2 complex (human) (UniProt O00206). Description: SPR.
Where [8] appears, read: 1 mg/kg i.p., E. coli K1 5 × 10^6 CFU/mouse, serum.
The mark [9] stands for this setting: 20 mg/kg i.p. twice per day for 3 d, ICR mice, n = 5.

Where no end group is shown, it is not given here.

Chain of TLR4/MD-2 (O00206 24-631 limits assumed): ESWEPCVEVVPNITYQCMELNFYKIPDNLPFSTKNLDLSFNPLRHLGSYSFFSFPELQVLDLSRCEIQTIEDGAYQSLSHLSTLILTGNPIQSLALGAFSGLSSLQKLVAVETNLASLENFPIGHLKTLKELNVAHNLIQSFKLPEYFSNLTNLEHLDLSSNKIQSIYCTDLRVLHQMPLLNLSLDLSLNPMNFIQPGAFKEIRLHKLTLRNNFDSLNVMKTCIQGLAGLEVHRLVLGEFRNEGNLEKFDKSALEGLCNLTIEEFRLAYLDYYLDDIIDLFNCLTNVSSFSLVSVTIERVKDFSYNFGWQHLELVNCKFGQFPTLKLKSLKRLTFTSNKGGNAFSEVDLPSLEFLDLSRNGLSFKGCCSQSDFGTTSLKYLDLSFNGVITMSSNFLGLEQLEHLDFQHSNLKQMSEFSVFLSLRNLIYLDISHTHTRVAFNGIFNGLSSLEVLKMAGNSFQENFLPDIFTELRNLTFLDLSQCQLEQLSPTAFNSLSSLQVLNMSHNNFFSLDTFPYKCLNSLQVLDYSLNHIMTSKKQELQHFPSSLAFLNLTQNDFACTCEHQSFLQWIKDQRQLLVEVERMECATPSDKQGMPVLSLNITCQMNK
Chain of TLR4/MD-2 (Q9Y6Y9 17-160 limits assumed): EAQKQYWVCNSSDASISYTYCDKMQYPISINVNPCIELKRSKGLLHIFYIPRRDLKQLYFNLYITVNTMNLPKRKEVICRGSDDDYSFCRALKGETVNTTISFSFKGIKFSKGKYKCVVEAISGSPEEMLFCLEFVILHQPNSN
Chain of TLR4/MD-2 complex (human) (O00206 24-839, one chain of several): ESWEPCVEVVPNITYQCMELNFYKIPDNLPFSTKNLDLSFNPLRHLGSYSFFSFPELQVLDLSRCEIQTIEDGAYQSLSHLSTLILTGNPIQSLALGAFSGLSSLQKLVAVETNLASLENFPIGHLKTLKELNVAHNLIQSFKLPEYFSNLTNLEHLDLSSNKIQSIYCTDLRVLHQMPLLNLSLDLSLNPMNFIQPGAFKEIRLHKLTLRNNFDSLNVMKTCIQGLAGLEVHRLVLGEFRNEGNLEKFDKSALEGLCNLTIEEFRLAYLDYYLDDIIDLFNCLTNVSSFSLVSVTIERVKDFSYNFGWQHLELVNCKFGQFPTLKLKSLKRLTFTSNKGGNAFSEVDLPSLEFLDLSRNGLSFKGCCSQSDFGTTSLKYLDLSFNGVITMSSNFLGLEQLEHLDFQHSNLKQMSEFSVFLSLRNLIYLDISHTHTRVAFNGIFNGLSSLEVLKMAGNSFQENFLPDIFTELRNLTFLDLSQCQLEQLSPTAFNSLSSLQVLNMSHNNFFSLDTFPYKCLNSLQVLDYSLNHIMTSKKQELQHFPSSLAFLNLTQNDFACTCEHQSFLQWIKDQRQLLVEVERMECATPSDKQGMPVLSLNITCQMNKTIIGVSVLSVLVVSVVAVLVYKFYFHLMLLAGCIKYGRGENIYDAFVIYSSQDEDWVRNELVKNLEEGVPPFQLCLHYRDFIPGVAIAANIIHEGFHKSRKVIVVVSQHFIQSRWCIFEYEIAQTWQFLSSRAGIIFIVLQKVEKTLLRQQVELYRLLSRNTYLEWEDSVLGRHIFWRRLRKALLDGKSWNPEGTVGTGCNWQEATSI
Chain of TLR4 (Homo sapiens, UniProt O00206) (O00206 24-839): as the sequence (O00206 24-839, one chain of several) above

For the substance Polymyxin B [PMB], the “reduction of endotoxin levels” value in [1] (1 mg/kg i.p., E. coli K1 5 × 10^6 CFU/mouse, 16 h later, n = 5) came to 34.6%. Also, in series [1] (setting [8]), the “ALT level reduced to” value is on record as 19.4%, the “AST level reduced to” value was 25.7% and the “BUN level reduced to” value is given as 16.7%. The “serum and lung tissue levels of TNF-α and IL-6, in words” value in [1] (1 mg/kg, compared to E. coli K1–infected control mice, ELISA) is recorded as “significantly reduced”. Also, the “lung tissue histology, in words” value in series [1] (1 mg/kg, hematoxylin and eosin, neutrophil infiltration) is “significantly protected against lung damage”. For the same substance, in the series on ICR mice (setting [9]), the “elevation of blood urea nitrogen (BUN) level” value was 26.6%, the “elevation of serum creatinine level” value was 37.1%, the “increase of ALT level” value worked out at 30.6% and the “increase of AST level” value is recorded as 17.8%. In the series with ICR mice, the “kidney histology, in words” value is “notable kidney damage”. For the same substance, the “competitive displacement of prebound LPS on RAW 264.7 cells” value in series [2] is “no competitive impact”. The substance also displayed a cell survival rate in the series with RAW 264.7 cells (50 μM peptide) of 30.6%. In the series with RAW 264.7 cells (100 μM peptide), this substance returned a cell survival rate of 15.5%.
In the case of “RWKIFKKIEKVGRNVRDGIIKAGPAVAVVGQAATVVK-NH2 [Papiliocin]”, the Kd on TLR4 [3] worked out at 0.41 µM; on MD-2 [4], 1.1 µM; at TLR4/MD-2, 3.7 µM. Also, the “change in creatinine level compared to the control, in words” value in the series on ICR mice (5 mg/kg/day for 5 d and 20 mg/kg twice per day for 3 d, i.p.) is “neither lower dose of PMB nor any dose of papiliocin induced any aberrant changes in creatine level”. Also, the “kidney histology, in words” value in the series on ICR mice is reported as “did not show any signs of morphology changes in the kidneys”. The kon on TLR4/MD-2 (read-out: association rate, TLR4/MD-2 complex) worked out at 3850 M⁻¹ s⁻¹. Besides, the koff at TLR4/MD-2 (read-out: dissociation rate, TLR4/MD-2 complex) amounted to 0.0141 s⁻¹. Moreover, the cell survival rate was 100% in the series on RAW 264.7 cells (50 μM peptide) and 78.0% in the series on RAW 264.7 cells (100 μM peptide).
For the substance lipopolysaccharide [LPS], the Kd on MD-2 [5] was 8.7 µM; at TLR4 [6] it was 14.1 µM.
In series [7], papiliocin (peptide) registered a koff of 0.0141 s⁻¹ and a kon of 3850 M⁻¹ s⁻¹.
In the case of papiliocin G23P (peptide), the fold lower affinity compared to papiliocin in [7] was determined as 100 fold.
Still for that read-out and setting: in the case of papiliocin P24G (peptide) it was 10 fold.

Source of the values: article PMC8915966 (Proceedings of the National Academy of Sciences of the …, 2022).
